# Only some compounds are listed: those with a hit (about 2.1% of all), similar ones and a draw of the others.
# DENV2 CPE rescue: inhibitors of DENV2 cytopathic effect, primary screen, cell-based, plate reader, single concentration. DENV2-infected cells, cytopathic effect rescue. AID 651640, 2012. CPE inhibition, % at 9.99 µM. 1.7% of 350,000 active; in the data active = CPE inhibition above about 20%, passing the limit was not always enough; inconclusive = no clear call, values can overlap the other calls; tested in BHK-21 cells;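 also: 0% = median of neutral control wells and 100% = median of positive control wells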
# Xi reactivation: activators of inactive X chromosome reactivation, primary screen, imaging, XiGFP fibroblasts, GFP high-content imaging, set 2 | 0.055% of 360,000 active | XiGFP mouse fibroblasts, % GFP-positive cells imaging, 3 d; cells co-treated with 5-aza-dC sensitizer; scaled so ellipticine positive control = 100% | activation, % at 7.58 µM;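 active = mean normalized replicate activation at least 10% and every replicate at or above 10%; inconclusive = only one of the two criteria met; inactive = mean below 10% and not all replicates reach 10%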;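 also: 0% = median of on-plate neutral control wells and 100% = ellipticine 6 µM median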
#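 System: 68-5-11 XiGFP fibroblast line; Timing: 3 days compound exposure; Compound dosing: one concentration, pinned; Benchmarks: positive control ellipticine, 6 µM final; Buffer or medium: DMEM containing 5-aza-dC.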
# Cneo AK release: Cryptococcus neoformans cell lysis inducers, primary screen, AK release luminescence, single concentration; lysis activity, % at 15 µM; 0.2% of 360,000 active; C. neoformans lysis, adenylate kinase release luminescence, 4 h; normalised: neutral wells 0, clomiphene wells 100; AID 651654, 2012;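 active = mean lysis activity across replicates of at least 80%, whatever share of replicates individually reach that level; inactive = mean lysis activity below 80%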
#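 Material – log-phase Cryptococcus neoformans yeast cells · Input – 5 × 10^6 yeast cells/mL · Medium – fresh YPD growth medium · Doses – single compound concentration per well · Timing – static 4 h at 37 °C with compound, 1 h detection · Detection – adenylate kinase release luminescence · Read-out – signal increase indicating cell lysis · Control set – Clomiphene as positive lysis control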
# C2C12 statin: suppressors of statin myotoxicity in C2C12 myotubes, primary screen, cell-based, single point, plate reader. rescue of ATP level, % at 7.49 µM. C2C12 myotubes + simvastatin, ATP luminescence, 48 h; scaled: DMSO 0, geranylgeraniol control 100. 0.78% of 330,000 active;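 active = mean ATP rescue above about 67%, or every replicate alone reaching that limit, limit read from the data, passing the limit was not always enough; inconclusive = no clear call, values can overlap the other calls; inactive = mean under the limit and some replicate under it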;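 also: myotubes were challenged with 10 µM simvastatin during compound exposure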
# Active calls of the source: *; ? = inconclusive; nt = no result given.
SMILES,DENV2 CPE rescue,Xi reactivation,Cneo AK release,C2C12 statin
Cc1ccc(NC(=O)n2ncc3c(C)cccc32)c(C)c1,?,0,-1,8
CN(C)C(=O)c1cccc(-c2ccc([C@H]3[C@@H](CO)N(C(=O)C4CCCC4)[C@H]3C#N)cc2)c1,13,0,nt,nt
O=C(CSc1cnc2ccccc2n1)c1ccc(F)cc1,33*,0,nt,-1
O=C(c1ccccn1)N1CC2(C1)[C@H](c1ccccc1)[C@H](CO)N2C(=O)CC1CC1,-9,0,nt,nt
COc1ccc(S(=O)(=O)N[C@@H]2C=C[C@@H](CC(=O)N3CCC(Cc4ccccc4)CC3)O[C@H]2CO)cc1,-6,0,95*,23
O=[N+]([O-])c1c(NCCCO)cc(Sc2nc3ccccc3s2)c2nonc12,nt,nt,1,-5
C[C@H]1CCCCO[C@H](CN(C)C(=O)Cc2ccccc2)[C@@H](C)CN([C@@H](C)CO)C(=O)c2cc(NC(=O)NC3CCCCC3)ccc2O1,25*,-1,-5,nt
O=C(c1ccco1)N1N=C(c2ccccc2O)CC1c1cccs1 (stereo not given),-7,0,0,70*
COc1ccc(-c2cc(-c3ccc(Cl)cc3)c(C#N)c(SCC(=O)O)n2)cc1,61*,0,-1,8
CCCOc1ccc(C(=O)NC(=S)N2CCN(c3cc4c(cc3F)c(=O)c(C(=O)O)cn4CC)CC2)cc1,53*,0,-2,-8
C[C@H]1CN([C@@H](C)CO)C(=O)c2cccc(NC(=O)C3CCOCC3)c2O[C@H]1CN(C)CC1CC1,6,0,-57,-1
C[C@@H]1CN([C@@H](C)CO)C(=O)CCCn2cc(nn2)CO[C@H]1CN(C)S(=O)(=O)c1ccc(F)cc1,-4,0,-1,-163
CN(c1cccc(NC(=O)c2ccc(C(C)(C)C)cc2)c1)S(C)(=O)=O,21*,0,-9,-45
COc1ccc(S(=O)(=O)N(C)C[C@H]2Oc3ccc(NC(=O)C4CCCCC4)cc3CC(=O)N([C@H](C)CO)C[C@H]2C)cc1,22*,0,-12,-8
COc1ccccc1C#Cc1ccc([C@@H]2[C@@H](C#N)N(C(=O)C3CCCCC3)[C@H]2CO)cc1,4,0,-3,-180
O=[N+]([O-])c1ccc(C[n+]2cccc(O)c2)cc1,67*,0,2,2
O/N=C/c1ccccc1Oc1ccccc1,nt,nt,-3,86*
Cc1ccc(-n2ncc3c2CCCC3NC(=O)c2ccoc2)cc1C (stereo not given),-3,0,-3,6
COc1cccc(-c2ccc(C3[C@H]4CNC[C@@H]3N4Cc3cccnc3)cc2)c1 (stereo not given in full),28*,0,nt,nt
COc1cccc(CNC(=O)C[C@H]2CC[C@@H](NC(=O)C3CCC3)[C@H](CO)O2)c1,36*,0,2,-2
C[C@@H]1CCCCO[C@@H](CN(C)C(=O)CCCN(C)C)[C@@H](C)CN([C@H](C)CO)C(=O)c2cc(NC(=O)c3ccncc3)ccc2O1,-6,0,1,nt
O=S(=O)(Cc1ccccc1)NCC[C@@H]1CC[C@H](NS(=O)(=O)c2ccc(F)cc2)[C@@H](CO)O1,1,0,0,3
O=c1c2c([nH]c3ccccc13)CCCC2,nt,nt,-1,98*
COc1cc(OC)cc(C(=O)Nc2ccc(N3CCN(C(=O)c4cccs4)CC3)cc2)c1,53*,1,-2,-36
CCN(CC)C(=O)c1sc(N)c(C#N)c1C,nt,nt,0,128*
SMILES,DENV2 CPE rescue,Xi reactivation,Cneo AK release,C2C12 statin
NC1=NC(=O)/C(=C/c2ccc(Br)cc2)S1,-2,0,0,11
C[C@H](CO)N1C[C@H](C)[C@@H](CN(C)S(=O)(=O)c2cccs2)Oc2c(NC(=O)CCCN(C)C)cccc2C1=O,nt,0,nt,nt
C[C@@H]1CN([C@@H](C)CO)C(=O)c2cc(NS(=O)(=O)c3cn(C)cn3)ccc2O[C@@H](C)CCCCO[C@H]1CN(C)C,-1,nt,98*,nt
COc1ccc(S(=O)(=O)NNC(=O)c2sccc2-n2cccc2)cc1,-3,0,-1,96*
CCN(CC)C(=O)CSc1ccccc1N,nt,nt,3,116*
Cc1ccc(S(=O)(=O)N[C@@H]2CC[C@H](CC(=O)N3CCc4ccccc4C3)O[C@H]2CO)cc1,18,0,14,4
COc1ccc(NC(=O)Nc2ccc3c(c2)C(=O)N([C@H](C)CO)C[C@@H](C)[C@@H](CN(C)C(=O)Nc2ccc(OC)cc2)OCCCC[C@@H](C)O3)cc1,48*,0,nt,nt
C[C@@H]1CN([C@@H](C)CO)C(=O)c2cc(NC(=O)Nc3ccc(F)cc3)ccc2O[C@@H](C)CCCCO[C@@H]1CN(C)C(=O)C1CCCCC1,-2,0,-3,nt
O=C(NCC1CCCCC1)[C@@H]1N[C@@H]2c3ccc(C4=CCCCC4)c(=O)n3C[C@@H]2[C@H]1CO,-3,0,1,0
CO[C@@H]1CN(C)C(=O)c2ccc(NC(=O)c3ccccc3)cc2OC[C@H](C)N(C(=O)CN(C)C)C[C@@H]1C,34*,0,0,6
COC(=O)[C@@H](NC(=O)NC(C)CCc1ccccc1)C(C)C (stereo not given in full),nt,nt,0,93*
COc1ccc(-c2sc3cc4c(cc3c2C#Cc2cncn2C)OCO4)cc1,34*,0,0,-41
Cc1cc(C)nc(-n2nc(C)c3c(C(F)F)cc(C)nc32)n1,nt,nt,-1,115*
C[C@H](CO)N1C[C@H](C)[C@H](CN(C)C(=O)NC2CCCC2)Oc2ncc(-c3ccncc3)cc2C1=O,nt,0,nt,-2
Cc1noc(C)c1NC(=O)Nc1ccc2c(c1)C(=O)N([C@@H](C)CO)C[C@H](C)[C@H](CN(C)CC1CCCCC1)OCCCC[C@H](C)O2,-2,-1,-2,nt
COc1ccccc1CNC(=O)C[C@H]1CC[C@H]2[C@@H](COC[C@H](O)CN2C(=O)Nc2ccccc2)O1,?,0,-1,-1
Cc1ccc(-c2csc(NC(=O)c3ccc(C)o3)n2)cc1,nt,0,nt,nt
COCC(=O)Nc1ccc2c(c1)OC[C@H](C)N(C(=O)c1ccccc1F)C[C@@H](C)[C@@H](OC)CN(C)C2=O,1,0,-3,3
Cc1cc(C(=O)Nc2cccc3c2O[C@@H](CN(C)S(=O)(=O)c2ccccc2)[C@H](C)CN([C@@H](C)CO)C3=O)n(C)n1,-2,-1,-3,7
O=C1C(=O)N(Cc2cccnc2)C(c2ccccn2)/C1=C(/O)c1ccccc1 (stereo not given),nt,nt,0,135*
CCC(=O)N1CCCCN2[C@H](C1)[C@H](c1ccc(C#Cc3ccccc3)cc1)[C@@H]2CO,7,0,2,nt
CN(C)S(=O)(=O)c1ccc(NC(=O)CN2CCOCC2)cc1,-6,0,nt,-1

# High-throughput results (PubChem)
